Molecular target: CrSMT (Chlamydomonas reinhardtii, UniProt A8IJ34)
Assay: [methyl-3H3]SAM radiometric assay, initial velocity, Lineweaver-Burk
Type: biochemical
Details: E. coli lysate; 100 μM SAM (saturating), phosphate buffer pH 7.5
Method in brief: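 Recombinant 384-aa CrSMT expressed in E. coli BL21(DE3), IPTG-induced (0.4 mM, 2 h, 30 °C), French-press lysate in 20 mM phosphate, 5% glycerol, pH 7.5. Lysate (1–2 mg total protein) incubated 45 min with sterol acceptor 5–150 μM plus [methyl-3H3]SAM (0.6 μCi). Methanolic KOH saponification, hexane extraction of non-saponifiable lipids. Sterol-free background 500–1000 dpm. Lineweaver–Burk analysis.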

Row | SMILES | Km [µM]
1 | CC(C)=CCC[C@@H](C)[C@H]1CC[C@H]2C3=C(CC[C@]12C)[C@@]1(C)CC[C@H](O)C[C@@H]1CC3 [compound 9, Zymosterol] | 22
2 | CC(C)=CCC[C@@H](C)[C@H]1CC[C@@]2(C)C3=C(CC[C@]12C)[C@@]1(C)CC[C@H](O)C(C)(C)[C@@H]1CC3 [compound 1, Lanosterol] | 24
